The subject of data set [1] is Human immunodeficiency virus 1. In words: Antiviral activity against HIV1 NL4-3 infected in human MT4 cells by luciferase reporter gene assay. Format: functional, organism-based. Summed up: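 HIV-1 NL4-3 Nanoluc-sec reporter virus (secreted NanoLuc insert) infecting MT4 cells, multicycle replication format, compounds at various concentrations; replication read as NanoLuc luciferase activity (Nano-Glo).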

For another data set, the system named is MT4. In words: Cytotoxicity against human MT4 cells assessed as reduction in cell viability after 3 days by CellTiter-Glo luminescent assay. Format: cell-based. The following applies: mt4, 72 h. For orientation: ATP-based viability assays read luminescence as a measure of living cells.
Data set [2] is described as follows: Therapeutic index, ratio of CC50 for human MT4 cells to EC50 for HIV1 NL4-3 infected in human MT4 cells. Format: toxicity, cell-based. The following applies: read-out: Ratio CC50/EC50. Summed up: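 TI calculated as CC50 (CellTiter-Glo, MT4 cells, 3 days) divided by EC50 (HIV-1 NL4-3 Nanoluc-sec multicycle replication in MT4 cells, luciferase read-out); CC50/EC50 below 5 taken as no selective anti-HIV activity.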

Usually CC50 stands for the concentration at which the toxic effect on the cells reaches its halfway point. Regarding `CC(=O)O[C@H]1[C@@H](OC(C)=O)[C@@]2(C)[C@@H]3CC[C@H]4C(C)(C)C(=O)CC[C@@]45C[C@@]35CC[C@@]23CO[C@@]2(C(C)(C)O)CC[C@](C)(O2)[C@@H]13`, the EC50 entry in data set [1] is on record as “Not Active”. For the same compound, the half-maximal cytotoxic concentration (CC50) in the data set on MT4 is more than 30 µM. Besides, in data set [2], the selectivity ratio is less than 5.
